The subject of test [1] is Trypanosoma brucei. The experiment in a line: Trypanocidal activity against Trypanosoma brucei bloodstream form at > 1 mM. In kind it is functional, organism-based.
The subject of test [2] is Trypanosoma brucei. The test is described as follows: Trypanocidal activity against Trypanosoma brucei bloodstream form assessed as cell death at 1 mM by spectrophotometry in presence of 1 mM glucose. In kind it is functional, organism-based.
Test [3] concerns Trypanosoma brucei. The experiment in a line: Trypanocidal activity against Trypanosoma brucei bloodstream form assessed as phosphatase activity. Format: functional, organism-based. Summed up: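 Parasites in exponential growth diluted to 2 × 10⁵ cells/ml and cultured 24 h with 1–4 mM DHA. Lysis buffer with p-nitrophenyl phosphate (in 1 M sodium acetate pH 5.5, 1% Triton X-100) added. Read at 405 nm after 6 h at 37°C. IC₅₀ derived from phosphatase activity (Bodley method).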

Test [4] concerns Trypanosoma brucei. The experiment in a line: Effect on morphological changes in Trypanosoma brucei bloodstream form assessed as presence of more than one flagellum at 5 mM after 20 hrs by scanning electron microscopy. Format: functional, organism-based. Summed up: (§1)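 Cells grown 20 h with 5 mM DHA. Fixed and stained as for TEM (glutaraldehyde, osmium tetroxide, uranyl acetate), then dehydrated through 50, 75, 95 and 100% ethanol. Critical-point dried and gold-palladium sputter-coated for scanning electron microscopy.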

The subject of test [5] is Trypanosoma brucei. The experiment in a line: Effect on morphological changes in Trypanosoma brucei bloodstream form assessed as presence of atypical combination of number of nucleus at 5 mM after 20 hrs by scanning electron microscopy. Format: functional, organism-based. In short, it runs like this:
as §1

Test [6] has as its system Trypanosoma brucei. The experiment in a line: Effect on morphological changes in Trypanosoma brucei bloodstream form assessed as presence of more than one flagellum at 3 mM after 24 hrs by transmission electron microscopy. In kind it is functional, organism-based. Summed up: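 Parasites exposed 24 h to 3 mM DHA. 10⁸ cells fixed 1 h at 4°C in 2% glutaraldehyde in 0.2 M sodium cacodylate with 0.12 M sucrose, held overnight in buffer, postfixed in 1.5% osmium tetroxide and stained with 0.5% uranyl acetate. Dehydrated in ethanol, cleared in propylene oxide, embedded in Agar 100. Sections stained with 5% uranyl acetate and 0.4% lead citrate for TEM. Rapamycin (5 μM) served as the autophagy positive control.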

The subject of test [7] is Trypanosoma brucei. The test is described as follows: Cell cycle arrest in Trypanosoma brucei bloodstream form assessed as accumulation at G2/M phase at 2 mM after 24 hrs using propidium iodide staining by FACS analysis. Format: functional. Summed up:
(§2)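 T. brucei bloodstream forms (MITat 1.2, strain EATRO 427), axenic culture at 37°C, 5% CO₂. Treated 24 h. At least 5 × 10⁵ cells washed in PBS, lysed hypotonically 30 min at room temperature in 10 mM phosphate buffer pH 7.4 with 6 μM digitonin. Nuclei stained with propidium iodide (10 μg/ml final) and analysed by flow cytometry for G₁/S/G₂ distribution and degraded DNA.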

Test [8] concerns Trypanosoma brucei. The experiment in a line: Effect on cell cycle of Trypanosoma brucei bloodstream form assessed as DNA content at 1 mM after 24 hrs using propidium iodide staining by FACS analysis. In kind it is functional. In short, it runs like this:
as §2
For orientation: In flow cytometry, cells or beads pass a laser one at a time.

Test [9] deals with Trypanosoma brucei. The test is described as follows: Induction of apoptosis-like programmed cell death in Trypanosoma brucei bloodstream form assessed as phosphatidylserine exposure in outer leaflet of plasma membrane at 1 mM after 24 hrs by V-Fluos staining staining. Format: functional. In short, it runs like this:
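After 24 h DHA exposure of axenic bloodstream-form T. brucei MITat 1.2 (EATRO 427; 37°C, 5% CO₂), cells were washed in HEPES buffer (10 mM, pH 7.4, 140 mM NaCl, 5 mM CaCl₂). They were then stained with annexin V-Fluos for 15 min at 4°C and analysed by flow cytometry.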

Test [10] relates to Trypanosoma brucei. The test is described as follows: Induction of apoptosis-like programmed cell death in Trypanosoma brucei bloodstream form assessed as phosphatidylserine exposure in outer leaflet of plasma membrane at 5 uM after 24 hrs by V-Fluos staining staining. In kind it is functional.

The source made the active and inactive calls. The rule behind the calls is not given here.

As for `O=C(CO)CO` [DIHYDROXYACETONE], the result in the test on Trypanosoma brucei [1], in the test with Trypanosoma brucei [4] and in the test with Trypanosoma brucei [6] was Active. Also, the outcome in the test with Trypanosoma brucei [2] and with Trypanosoma brucei [5] was inactive. Besides, the IC50 (usually the concentration at which inhibition is half-maximal) with Trypanosoma brucei [3] worked out at 1030 µM. In addition, the Activity result in the test on Trypanosoma brucei [7] was “<=70%”; in the test with Trypanosoma brucei [8] it was 4.5%; in the test with Trypanosoma brucei [9], 6.3%; with Trypanosoma brucei [10], 35.8%.

The record behind these values is ChEMBL document CHEMBL1137629, “Antiproliferative effect of dihydroxyacetone on Trypanosoma brucei bloodstream forms: cell cycle progression, subcellular alterations, and cell death” (Antimicrob Agents Chemother, 2007).
